Test results taken from ChEMBL document CHEMBL3352281, “Canthin-6-one displays antiproliferative activity and causes accumulation of cancer cells in the G2/M phase” (J Nat Prod, 2014).
The source made the active and inactive calls. No cut-off for these calls is given here.

How the values were obtained:
PC-3 [1] = experiment: Induction of cell cycle arrest in human PC3 cells assessed as accumulation at G1 phase at 40 uM incubated for 48 hrs by propidium iodide staining based flow cytometry (reference value: 57.8 +/- 0.6%); type: functional
PC-3 [2] = experiment: Inhibition of DNA synthesis in human PC3 cells assessed as reduction in post-mitotic nuclei level at 40 uM pre-incubated for 30 hrs by immunofluorescence microscopy (reference value: 85%); type: functional; conditions: PC-3, read-out: INH
HT-29 [3] = experiment: Antiproliferative activity against human HT-29 cells assessed as inhibition of cell growth at 40 uM after 4 days; type: functional, cell-based
In short: (§1)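 Cell counting: 40 000 cells/well seeded and grown at 37 °C, 5% CO2 in medium with 10% FCS, 2 mM glutamine and penicillin-streptomycin (Ham's F12 for PC-3, RPMI for Jurkat, DMEM for the others). Compound added from a 50-fold stock in 10% DMSO; controls 0.2% DMSO. Quadruplicate wells trypsinized (Jurkat not) and counted in a Malassez chamber; mean ± SEM, n = 4.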

Jurkat [4] = experiment: Antiproliferative activity against human Jurkat cells assessed as inhibition of cell growth at 10 to 60 uM after 4 days; type: functional, cell-based; conditions: 96 h; in short: as §1
[5] = Toxicity against human NHDF assessed as cell viability at 160 uM incubated for 3 days by MTT assay; type: cell-based; conditions: NHDF cells, read-out: Activity
In short: (§2)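 Normal human dermal fibroblasts kept 3 days in DMEM with 10% FCS at increasing concentrations up to 160 μM, DMSO-matched controls. MTT reduction read at 540 nm as percentage viability (mean ± SEM, n = 3), with microscopic morphology scoring.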

Jurkat [6] = experiment: Antiproliferative activity against human Jurkat cells assessed as inhibition of cell growth at 40 uM after 4 days; type: functional, cell-based; in short: as §1
C6 [7] = experiment: Induction of apoptosis in rat C6 cells assessed as induction of procaspase-3 cleavage at 40 uM after 48 hrs by Western blot method; type: functional, cell-based
In short: (§3)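 Western blot: 40 000 cells/well exposed 2−4 days to 40 μM (HeLa 10 and 30 μM) or 0.2% DMSO. Lysed in Laemmli buffer, run on 12.5% SDS-PAGE, moved to nitrocellulose. Probed overnight at 4 °C with rabbit anti-caspase-3 (1/1000), then Alexa-488 secondary. β-Actin loading control; fluorescence read on a laser scanner.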

PC-3 [8] = experiment: Inhibition of DNA synthesis in human PC3 cells assessed as reduction in BrdU incorporation at 40 uM pre-incubated for 30 hrs by Southern blotting method; type: functional
In short: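 PC-3, 10^6 cells per flask, held 30 h at 40 μM or 0.2% DMSO, then 18 h BrdU labeling. Genomic DNA isolated by proteinase K/phenol-chloroform; 400 ng run on agarose, blotted to nitrocellulose, acid-denatured, probed with anti-BrdU and Alexa 647 secondary. Scanned signal normalized to ethidium bromide DNA fluorescence.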

PC-3 [9] = experiment: Induction of apoptosis in human PC3 cells assessed as induction of procaspase-3 cleavage at 40 uM after 48 hrs by Western blot method; type: functional; in short: as §3
PC-3 [10] = experiment: Antiproliferative activity against human PC3 cells assessed as inhibition of cell growth at 40 uM after 4 days; type: functional, cell-based; in short: as §1
C6 [11] = experiment: Antiproliferative activity against rat C6 cells assessed as inhibition of cell growth at 40 uM after 4 days; type: functional, cell-based; in short: as §1
HeLa [12] = experiment: Induction of apoptosis in human HeLa cells assessed as induction of procaspase-3 cleavage at 30 uM after 48 hrs by Western blot method; type: functional; in short: as §3
PC-3 [13] = experiment: Induction of apoptosis in human PC3 cells assessed as induction of procaspase-3 cleavage at 40 uM after 96 hrs by Western blot method; type: functional; in short: as §3
[14] = Antiproliferative activity against mouse NIH/3T3 cells assessed as inhibition of cell growth at 10 to 60 uM after 4 days; type: functional, cell-based; conditions: NIH3T3, 96 h; in short: as §1
C6 [15] = experiment: Antiproliferative activity against rat C6 cells assessed as induction of cell death at 40 to 60 uM after 4 days; type: functional
In short: as §1, with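 “Cells seeded at” for “Cell counting:”, “per well” for “cells/well seeded”, “CO2” for “CO2 in medium”, “HT-29, HeLa, C6, NIH-3T3).” for “the others).”, “solution” for “stock”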

HeLa [16] = experiment: Antiproliferative activity against human HeLa cells assessed as inhibition of cell growth at 10 uM after 4 days; type: functional; conditions: 96 h, read-out: GI; in short: as §1
HeLa [17] = experiment: Induction of apoptosis in human HeLa cells assessed as induction of procaspase-3 cleavage at 10 uM after 48 hrs by Western blot method; type: functional; in short: as §3
NIH3T3 [18] = experiment: Induction of apoptosis in mouse NIH/3T3 cells assessed as induction of procaspase-3 cleavage at 40 uM after 48 hrs by Western blot method; type: functional, cell-based; in short: as §3
PC-3 [19] = experiment: Induction of cell cycle arrest in human PC3 cells assessed as accumulation at G2/M phase at 40 uM incubated for 48 hrs by flow propidium iodide staining based flow cytometry (reference value: 20 +/- 0.6%); type: functional
PC-3 [20] = experiment: Induction of cell cycle arrest in human PC3 cells assessed as accumulation at S phase at 40 uM incubated for 48 hrs by propidium iodide staining based flow cytometry (reference value: 21.6 +/- 0.2%); type: functional
[21] = Toxicity against human NHDF assessed as cell viability up to 20 uM incubated for 3 days by MTT assay; type: cell-based; conditions: NHDF cells, read-out: Activity; in short: as §2
C6 [22] = experiment: Antiproliferative activity against rat C6 cells assessed as inhibition of cell growth at 10 to 60 uM after 4 days; type: functional, cell-based; conditions: C6, 96 h; in short: as §1
[23] = Antiproliferative activity against mouse NIH/3T3 cells assessed as induction of cell death at 40 to 60 uM after 4 days; type: functional, NIH3T3
In short: as §1, with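 “Cells seeded at” for “Cell counting:”, “per well” for “cells/well seeded”, “CO2” for “CO2 in medium”, “HT-29, HeLa, C6, NIH-3T3).” for “the others).”, “solution” for “stock”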

HT-29 [24] = experiment: Antiproliferative activity against human HT-29 cells assessed as induction of cell death at 40 to 60 uM after 4 days; type: functional
In short: as §1, with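 “Cells seeded at” for “Cell counting:”, “per well” for “cells/well seeded”, “CO2” for “CO2 in medium”, “HT-29, HeLa, C6, NIH-3T3).” for “the others).”, “solution” for “stock”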

HeLa [25] = experiment: Antiproliferative activity against human HeLa cells assessed as inhibition of cell growth at 40 uM after 2 days; type: functional; conditions: 48 h, read-out: GI; in short: as §1
[26] = Toxicity against human NHDF assessed as reduction in cell viability incubated for 3 days by MTT assay; type: cell-based; conditions: NHDF cells; in short: as §2
HT-29 [27] = experiment: Antiproliferative activity against human HT-29 cells assessed as inhibition of cell growth at 10 to 60 uM after 4 days; type: functional, cell-based; conditions: HT-29, 96 h; in short: as §1
NIH3T3 [28] = experiment: Antiproliferative activity against mouse NIH/3T3 cells assessed as inhibition of cell growth at 40 uM after 4 days; type: functional, cell-based; in short: as §1
HT-29 [29] = experiment: Induction of apoptosis in human HT-29 cells assessed as induction of procaspase-3 cleavage at 40 uM after 48 hrs by Western blot method; type: functional; in short: as §3
[30] = Toxicity against human NHDF assessed as cell viability at 40 uM incubated for 3 days by MTT assay; type: cell-based; conditions: NHDF cells, read-out: Activity; in short: as §2
[31] = Antiproliferative activity against human PC3 cells assessed as inhibition of cell growth at 10 to 60 uM after 4 days; type: functional, cell-based; conditions: PC-3, 96 h; in short: as §1
Jurkat [32] = experiment: Antiproliferative activity against human Jurkat cells assessed as induction of cell death at 40 to 60 uM after 4 days; type: functional
In short: as §1, with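 “Cells seeded at” for “Cell counting:”, “per well” for “cells/well seeded”, “CO2” for “CO2 in medium”, “HT-29, HeLa, C6, NIH-3T3).” for “the others).”, “solution” for “stock”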

[33] = Antiproliferative activity against human PC3 cells assessed as induction of cell death at 40 to 60 uM after 4 days; type: functional, PC-3
In short: as §1, with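 “Cells seeded at” for “Cell counting:”, “per well” for “cells/well seeded”, “CO2” for “CO2 in medium”, “HT-29, HeLa, C6, NIH-3T3).” for “the others).”, “solution” for “stock”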

PC-3 [34] = experiment: Reduction in mitotic spindles formation in human PC3 cells at 40 uM incubated for 48 hrs by tubulin immunofluorescence assay; type: functional; conditions: PC-3, 48 h
In short: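 Mitotic spindles: PC-3 in chamber slides (10 000/well), 2 days with 40 μM or 0.2% DMSO. Ethanol/glycine fixation, anti-β-tubulin 1/200 for 2 h at 37 °C, then Alexa 488 secondary. Mitotic cells scored by fluorescence microscopy in random fields; at least 6000−10 000 cells counted per group.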

Jurkat [35] = experiment: Induction of apoptosis in human Jurkat cells assessed as induction of procaspase-3 cleavage at 40 uM after 48 hrs by Western blot method; type: functional, cell-based; in short: as §3
[36] = Toxicity against human NHDF assessed as cell viability at 80 uM incubated for 3 days by MTT assay; type: cell-based; conditions: NHDF cells, read-out: Activity; in short: as §2
HeLa [37] = experiment: Antiproliferative activity against human HeLa cells assessed as inhibition of cell growth at 10 to 60 uM after 4 days; type: functional, cell-based; conditions: 96 h; in short: as §1

In the case of `O=c1ccc2nccc3c4ccccc4n1c23` [CANTHIN-6-ONE], the Activity (PC-3 [1]) is reported as 38.1%, the inhibition at 40 µM (PC-3 [2]) is reported as 60% and the “growth inhibition (GI)” value (HT-29 [3]) is reported as “Active”. The EC50 (Jurkat [4]) was 15 µM, the viability at 72 h, 160 µM [5] was 33% and the “growth inhibition (GI)” value (Jurkat [6]) was “Active”. For the same compound, the Activity (C6 [7]) was “inactive”, the inhibition at 40 µM (PC-3 [8]) was 80% and the “fold change (FC)” value (PC-3 [9]) was 2. For the same compound, the “growth inhibition (GI)” value (PC-3 [10]) was “Active”, the “growth inhibition (GI)” value (C6 [11]) was “Active” and the “fold change (FC)” value (HeLa [12]) was 3.5. The “fold change (FC)” value (PC-3 [13]) was 7, the EC50 [14] was 15 µM and the Activity (C6 [15]) was “<=30%”. For the same compound, the inhibition of growth at 10 µM (HeLa [16]) was 100%, the “fold change (FC)” value (HeLa [17]) was 1.5 and the Activity (NIH3T3 [18]) was “inactive”. For the same compound, the Activity (PC-3 [19]) was 47.8%, the Activity (PC-3 [20]) was 13.3% and the viability at 72 h [21] was 80%. For the same compound, the EC50 (C6 [22]) was 15 µM, the Activity [23] was “<=30%” and the Activity (HT-29 [24]) was “<=30%”. It also gave an inhibition of growth at 40 µM (HeLa [25]) greater than 90%, an EC50 at 3 days [26] of 115 µM and an EC50 (HT-29 [27]) of 15 µM. For the same compound, the “growth inhibition (GI)” value (NIH3T3 [28]) was “Active”, the “fold change (FC)” value (HT-29 [29]) was 2 and the viability at 72 h, 40 µM [30] was 80%. The EC50 [31] was 15 µM, the Activity (Jurkat [32]) was “<=30%” and the Activity [33] was “<=30%”. For the same compound, the inhibition at 40 µM (PC-3 [34]) was 80%, the Activity (Jurkat [35]) was “inactive” and the viability at 72 h, 80 µM [36] was 64%. It also gave an EC50 (HeLa [37]) of 5 µM.
